Screens from PubChem.
Most compounds without a hit are left out; they make up all but 1.9% or so of the library.
ADAM10 inh – inhibitors of human ADAM10; inhibition, % at 7 µM; recombinant ADAM10, EDANS/DABCYL FRET peptide cleavage, 3 h; 0.62% of 370,000 active;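 active = inhibition above a per-campaign cutoff equal to the mean of compounds falling between control-based bounds plus 3 SD, cut at about 20% in these data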;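 also: 0% = DMSO wells while the 100% control is not disclosed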
Target sequence (O14672 214-748 limits assumed): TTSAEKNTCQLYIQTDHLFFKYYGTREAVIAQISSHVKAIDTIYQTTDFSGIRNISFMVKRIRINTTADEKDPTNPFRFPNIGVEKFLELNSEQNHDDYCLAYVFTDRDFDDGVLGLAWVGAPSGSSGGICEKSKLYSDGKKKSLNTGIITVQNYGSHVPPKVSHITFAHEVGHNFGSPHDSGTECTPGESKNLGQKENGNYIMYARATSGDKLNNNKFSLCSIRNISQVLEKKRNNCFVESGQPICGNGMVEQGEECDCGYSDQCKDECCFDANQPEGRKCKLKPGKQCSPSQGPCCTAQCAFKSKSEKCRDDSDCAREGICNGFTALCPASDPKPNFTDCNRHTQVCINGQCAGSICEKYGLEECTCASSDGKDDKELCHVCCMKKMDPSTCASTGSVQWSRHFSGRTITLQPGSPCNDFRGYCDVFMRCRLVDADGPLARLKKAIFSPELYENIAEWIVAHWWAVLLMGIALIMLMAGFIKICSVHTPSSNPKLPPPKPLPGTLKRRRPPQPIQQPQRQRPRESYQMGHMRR
ADAM17 inh – inhibitors of human ADAM17 | recombinant ADAM17, EDANS/DABCYL FRET peptide cleavage | inhibition, % at 6.95 µM | 0.83% of 370,000 active;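 active = inhibition above the mean of compounds lying between control limits plus 3 SD, set per campaign, cut at about 8.5% in these data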;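 also: 0% = DMSO-only wells as the low control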
FAS-TE inh – blocks the thioesterase domain of human fatty acid synthase; P49327; recombinant FAS-TE, OMFH fluorogenic substrate, fluorescence endpoint; inhibition, % at 15 µM; 0.67% of 360,000 active;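 active = compounds whose normalised, plate-corrected inhibition of enzyme fluorescence in the single-dose primary screen is 50% or more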;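 also: 0% = DMSO with enzyme and 100% = substrate without enzyme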
SENP1 inh – blocks the human SENP1 SUMO protease catalytic domain; inhibition, % at 10 µM; 0.21% of 360,000 active; AID 624204; Q9P0U3; recombinant SENP1 catalytic domain, CyPet-SUMO1-YPet FRET cleavage;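 active = inhibition at least 30% at 10 µM, raw YFP signal under a set limit, fluorescence ratio 0.5 to 1.5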;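 also: 0% = enzyme with DMSO and 100% = no enzyme wells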
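Material – human SENP1 catalytic domain · Input – SENP1 enzyme, 20 pM final · Compound dosing – single concentration of 10 µM compound, 0.5% DMSO final · Timing – enzyme reaction for 50 min at room temperature, dark · Measured by – FRET fluorescence in CFP and YFP emission channels · Control set – no-enzyme wells low, DMSO-plus-enzyme wells high control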
ADAM10 confirm – confirmation of inhibitors of human ADAM10; shares compounds with ADAM10 inh; ADAM10 QFRET peptide cleavage, EDANS fluorescence; inhibition, % at 6.95 µM; 1% of 2,100 active;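 active = inhibition above about 20% chosen separately for each screening run, limit read from the data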;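 also: 0% = DMSO wells and 100% = marimastat wells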
ADAM17 ctr – inhibits human ADAM17 in ADAM10 exosite counter-screen | 0.5% of 2,100 active | shares compounds with ADAM10 inh | inhibition, % at 6.95 µM | AID 743214 | ADAM17 QFRET peptide cleavage, EDANS fluorescence;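 active = mean triplicate inhibition above the solvent-only control wells' mean plus 3 SD, cut at about 12% in these data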;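 also: 0% = DMSO wells and 100% = marimastat wells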
* = called active by the depositor.

`Cc1ccc(S(=O)(=O)N2CCC(=O)N2)cc1` gave ADAM10 inh 27.9*, ADAM17 inh 0.1, FAS-TE inh -2.0, SENP1 inh 0.5, ADAM10 confirm 12.0 and ADAM17 ctr 0.6.
`CCC[C@H]1[C@@H](NC(=O)NCC)CC[C@@]23CCCN2C(=O)CCC[C@@H]13` gave ADAM10 inh 3.0 and ADAM17 inh -0.1.
For COC(=O)[C@]12C[C@H](CC(=O)NCCCCc3ccccc3)C(=O)N(CCC3=CCCCC3)C1=C[C@H](COCc1ccccc1)O[C@@H]2C the results were ADAM10 inh -4.1 and ADAM17 inh 1.9.
CCC[C@H]1[C@@H](NCc2cccs2)CC[C@@]23CCCN2C(=O)CCC[C@@H]13 was read as ADAM10 inh 3.2 and ADAM17 inh 0.9.
Screening COc1ccc([C@H]2OC(=O)C[C@H]2C(=O)N2CCN(c3ccccc3Cl)CC2)cc1OC returned ADAM10 inh -8.2 and ADAM17 inh -0.3.
For CCOC(=O)c1c(N)sc(C(O)(C(F)(F)F)C(F)(F)F)c1-c1ccc(F)cc1 the results were ADAM10 inh 23.6*, ADAM17 inh 10.6*, FAS-TE inh 33.2, SENP1 inh 0.9, ADAM10 confirm 6.3 and ADAM17 ctr 1.7.
For CC(=O)Oc1cccc(Nc2ncnc3ccccc23)c1 the results were ADAM10 inh 82.9*, ADAM17 inh -0.1, FAS-TE inh -4.7, SENP1 inh -1.5, ADAM10 confirm 1.8 and ADAM17 ctr 0.1.
`COC(=O)[C@]12C[C@H](CC(=O)N3CCOCC3)C(=O)N(Cc3cccc4ccccc34)C1=C[C@H](COCc1ccccc1)O[C@@H]2C` gave ADAM10 inh 6.3 and ADAM17 inh -1.1.
CC1(C)CC(=O)C=C(c2ccc(COC(=O)c3ccc(-c4ccccc4)cc3)cc2)C1=O was read as ADAM10 inh -9.2, ADAM17 inh -6.5, FAS-TE inh 31.4 and SENP1 inh 1.0.
O=S(=O)(NCc1ccc(Cl)c(Cl)c1)c1cc(Cl)ccc1N1CC[C@@H](O)C1 was read as ADAM10 inh 20.6*, ADAM17 inh 8.0, ADAM10 confirm 6.9 and ADAM17 ctr 2.5.
For COCc1[nH]nc2c1C(c1ccc(C)cc1)N(Cc1ccccc1)C2=O (configuration not stated) the results were ADAM10 inh -3.2 and ADAM17 inh -2.2.
For Cc1ccc(NC(=O)CNc2ccc(Cl)c(Cl)c2)cc1S(=O)(=O)N(C)C the results were ADAM10 inh 23.2*, ADAM17 inh 7.7, FAS-TE inh 34.8, SENP1 inh -0.2, ADAM10 confirm 5.0 and ADAM17 ctr 1.5.
For CCc1nc(SCc2ccc(Br)cc2)n[nH]1 the results were ADAM10 inh -1.1, ADAM17 inh -1.4, FAS-TE inh -3.5 and SENP1 inh -1.6.
O=C(Oc1cccc(NC(=O)c2ccco2)c1)c1ccc(Br)c(S(=O)(=O)N2CCCCC2)c1 was read as ADAM10 inh 27.8*, ADAM17 inh 12.6*, FAS-TE inh 28.0, SENP1 inh 1.7, ADAM10 confirm 3.3 and ADAM17 ctr 1.2.
For O=C(c1ccccc1Cl)N1CCC(Oc2cccnc2)CC1 the results were ADAM10 inh -8.4 and ADAM17 inh -5.2.
`CN(C(=O)c1cncc(Br)c1)c1c(N)n(Cc2ccccc2)c(=O)[nH]c1=O` gave ADAM10 inh 81.7*, ADAM17 inh -0.5, FAS-TE inh -4.8, SENP1 inh -0.2, ADAM10 confirm 0.8 and ADAM17 ctr 0.4.
Screening O=c1c2c3c(sc2nc(NCCO)n1Cc1ccco1)CCCCC3 returned ADAM10 inh -2.6, ADAM17 inh 1.0, FAS-TE inh 14.1 and SENP1 inh -0.4.
For COc1cc(C(=O)NNC(=S)NC(=O)c2ccc3c(c2)OCO3)cc(OC)c1OC the results were ADAM10 inh 21.9*, ADAM17 inh 6.3, FAS-TE inh 0.3, SENP1 inh 3.5, ADAM10 confirm 2.9 and ADAM17 ctr 2.7.
`NC(=O)CSc1ncc(-c2ccccc2)[nH]1` gave ADAM10 inh 3.5, ADAM17 inh -1.6, FAS-TE inh -7.7 and SENP1 inh 2.0.
COc1ccc(OCC(C)CN2CCC(C(O)(c3ccccc3)c3ccccc3)CC2)cc1 (configuration not stated) was read as ADAM10 inh 6.1 and ADAM17 inh 7.5.
